Assay results reported in ChEMBL document CHEMBL1153830, “Treatment of a clinically relevant plant-pathogenic fungus with an agricultural azole causes cross-resistance to medical azoles and potentiates caspofungin efficacy” (2007).
Values after ≈ are worked out from the molar mass of the structure shown. Active and inactive are the calls of the source. The rule behind the calls is not given here.

How the values were obtained:
[1] = system: Colletotrichum graminicola; assay: Fungicidal activity against tebuconazole-nonadapted wild type Colletotrichum graminicola CgM2 assessed as inhibition of radial growth rate at 23 degC in darkness; type: functional; settings: for EC50: Colletotrichum graminicola, CgM2, read-out: ED50 (the source's name)
Outline: (§1)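 Radial growth on solid complete medium, 23°C, darkness. Colony diameters were read at 3 and 6 days after inoculation and compared with drug-free control plates. Azoles and picoxystrobin were dissolved in 12% (wt/vol) Cremophor EL and tested at 0–2.5 μg/ml. Caspofungin, amphotericin B and nystatin were dissolved in water and tested from 0.00025 μg/ml; caspofungin plates used sucrose (10 mg/ml) in place of glucose.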

[2] = system: Colletotrichum graminicola; assay: Fungicidal activity against tebuconazole-adapted wild type Colletotrichum graminicola CgM2 assessed as inhibition of radial growth rate at 23 degC in darkness; type: functional; settings: for EC50: Colletotrichum graminicola, CgM2, read-out: ED50 (the source's name); outline: as §1
[3] = system: Colletotrichum graminicola; assay: Ratio of ED50 for tebuconazole-adapted wild type Colletotrichum graminicola CgM2 to ED50 for tebuconazole-nonadapted wild type Colletotrichum graminicola CgM2; type: functional
Outline: (§2)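 Values came from logit transformation and linear regression, with confidence intervals at α = 0.05. Ratios compare tebuconazole-adapted with nonadapted CgM2.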

[4] = system: Colletotrichum graminicola; assay: Ratio of ED90 for tebuconazole-adapted wild type Colletotrichum graminicola CgM2 to ED90 for tebuconazole-nonadapted wild type Colletotrichum graminicola CgM2; type: functional; outline: as §2
[5] = system: Colletotrichum graminicola; assay: Fungicidal activity against compound-adapted wild type Colletotrichum graminicola CgM2 assessed as inhibition of radial growth rate at 30 ppm at 23 degC in darkness after 7 days; type: functional, organism-based
Outline: (§3)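 Isolate CgM2: 1 × 10^6 conidia grown in 50 ml liquid complete medium (CM), 7 days in darkness at 23°C. Adapted lines were passed through tebuconazole at 1, 5 and 20 μg/ml, then kept on CM plates containing 5 and 8 μg/ml (4 weeks each) and finally 30 μg/ml. Radial growth on CM plates was compared with that of the nonadapted strain.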

[6] = system: Colletotrichum graminicola; assay: Fungicidal activity against compound-nonadapted wild type Colletotrichum graminicola CgM2 assessed as inhibition of radial growth rate at 30 ppm at 23 degC in darkness after 7 days; type: functional, organism-based; outline: as §3

| Compound | ED90 [1] | EC50 [1] | ED90 [2] | EC50 [2] | fold change (FC) [3] | fold change (FC) [4] | Activity [5] | Activity [6] |
| --- | --- | --- | --- | --- | --- | --- | --- | --- |
| CCCN(CCOc1c(Cl)cc(Cl)cc1Cl)C(=O)n1ccnc1 [PROCHLORAZ] | 0.087 µg/mL (≈ 0.231 µM) | 0.004 µg/mL (≈ 0.0106 µM) | 0.72 µg/mL (≈ 1.91 µM) | 0.011 µg/mL (≈ 0.0292 µM) | 2.75 | 8 |  |  |
| Clc1ccc(COC(Cn2ccnc2)c2ccc(Cl)cc2Cl)c(Cl)c1 (stereo not drawn) [MICONAZOLE] | 1.327 µg/mL (≈ 3.19 µM) | 0.028 µg/mL (≈ 0.0673 µM) | 4.386 µg/mL (≈ 10.5 µM) | 0.048 µg/mL (≈ 0.115 µM) |  |  |  |  |
| CC(=O)N1CCN(c2ccc(OCC3COC(Cn4ccnc4)(c4ccc(Cl)cc4Cl)O3)cc2)CC1 (stereo not drawn) [KETOCONAZOLE] | 1.492 µg/mL (≈ 2.81 µM) | 0.115 µg/mL (≈ 0.216 µM) | 12.419 µg/mL (≈ 23.4 µM) | 0.552 µg/mL (≈ 1.04 µM) |  |  |  |  |
| Cc1cc(C2CCCCC2)n(O)c(=O)c1.NCCO [CICLOPIROX OLAMINE] | 64.842 µg/mL | 9.83 µg/mL | 54.616 µg/mL | 3.67 µg/mL |  |  |  |  |
| Clc1ccccc1C(c1ccccc1)(c1ccccc1)n1ccnc1 [CLOTRIMAZOLE] | 2.44 µg/mL (≈ 7.08 µM) | 0.128 µg/mL (≈ 0.371 µM) | 6.485 µg/mL (≈ 18.8 µM) | 0.145 µg/mL (≈ 0.42 µM) |  |  |  |  |
| CC(C)(C)C(O)(CCc1ccc(Cl)cc1)Cn1cncn1 (stereo not drawn) [TEBUCONAZOLE] | 0.504 µg/mL (≈ 1.64 µM) | 0.059 µg/mL (≈ 0.192 µM) | 13.534 µg/mL (≈ 44 µM) | 0.423 µg/mL (≈ 1.37 µM) | 7 | 27 | inactive | Active |
| C[C@@H](c1ncncc1F)[C@](O)(Cn1cncn1)c1ccc(F)cc1F [VORICONAZOLE] | 0.228 µg/mL (≈ 0.653 µM) | 0.018 µg/mL (≈ 0.0515 µM) | 1.328 µg/mL (≈ 3.8 µM) | 0.045 µg/mL (≈ 0.129 µM) |  |  |  |  |
| CCC(C)n1ncn(-c2ccc(N3CCN(c4ccc(OCC5COC(Cn6cncn6)(c6ccc(Cl)cc6Cl)O5)cc4)CC3)cc2)c1=O (stereo not drawn) [ITRACONAZOLE] | 1.351 µg/mL (≈ 1.91 µM) | 0.007 µg/mL (≈ 0.00992 µM) | 8.848 µg/mL (≈ 12.5 µM) | 0.014 µg/mL (≈ 0.0198 µM) |  |  |  |  |
